This is an account of results in ChEMBL document CHEMBL3272018, “Synthesis of aziridinylallylaminophosphine oxides and sulfides as potential adjuvant cancer chemotherapeutic agents” (J Med Chem, 1976).

The subject of data set [1] is Rattus norvegicus. Put plainly: Toxicity in rat allografted with rat Walker 256 cells intramuscularly assessed as change in body weight at 0.23 mg/kg, qd administered for 5 days. Set-up: dose 0.23 mg/kg, route intramuscular. The following applies: in vivo, im, 120 h. Format: organism-based. The method in brief:
(§1)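 Walker 256 carcinoma solid-tumour system in rats (parent line, or the line resistant to cytoxan). Dosing was one injection per day for 5 days. Toxicity was taken as the average net body-weight change of the treated group minus the average net weight change of the untreated tumour-bearing controls, in grams.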

Data set [2] deals with Rattus norvegicus. The experiment in a line: Toxicity in rat allografted with rat Walker 256 cells intramuscularly assessed as change in body weight at 3.12 mg/kg, qd administered for 5 days. Format: organism-based. More on the design: dose 3.12 mg/kg, route intramuscular. Particulars: in vivo, im, 120 h. The method in brief: as §1
For data set [3], the system named is Rattus norvegicus. Put plainly: Toxicity in rat allografted with rat Walker 256 cells intramuscularly assessed as mortality at 12 mg/kg administered as single dose. Set-up: dose 12 mg/kg, route intramuscular. Format: organism-based. Particulars: in vivo, im. The method in brief:
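Walker 256 solid-tumour system in rats. A single dose level of 12.0 mg/kg was given as one injection. Toxic deaths were recorded, and tumour presence was checked when the animals were sacrificed.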

Data set [4] concerns Rattus norvegicus. The experiment in a line: Toxicity in rat allografted with rat Walker 256 cells intramuscularly assessed as change in body weight at 1.56 mg/kg, qd administered for 5 days. Format: organism-based. More on the design: dose 1.56 mg/kg, route intramuscular. Particulars: in vivo, im, 120 h. The method in brief:
as §1

For data set [5], the system named is W256. Put plainly: Antitumor activity against rat Walker 256 cells intramuscularly allografted in rat assessed as survival rate at 0.23 mg/kg, qd administered for 5 days. More on the design: dose 0.23 mg/kg. Type of data set: functional, organism-based. The method in brief:
(§2)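 Rats bearing Walker 256 carcinoma as a solid tumor; lines 1-8 use a cytoxan-resistant Walker 256 subline. Dosed once daily for 5 days. Treated (T) and untreated control (C) groups are compared, and the response is given as T/C percentage, reflecting increase in survival time. Host weight change is the average weight change of the test group minus that of the controls, in grams.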

Data set [6] concerns W256. The experiment in a line: Antitumor activity against rat Walker 256 cells intramuscularly allografted in rat assessed as tumor incidence at 12 mg/kg administered as single dose. Set-up: dose 12 mg/kg. Format: functional, organism-based. The method in brief:
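Walker 256 solid tumour in rats, given one injection at 12.0 mg/kg. Tumours and toxic deaths were recorded at sacrifice.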

Data set [7] has as its system W256. The experiment in a line: Antitumor activity against rat Walker 256 cells intramuscularly allografted in rat assessed as tumor growth inhibition at 3.12 mg/kg, qd administered for 5 days relative to control. Type of data set: functional. The following applies: W256, im, 120 h, route intramuscular, read-out: TGI. An outline of the steps: (§3)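 Walker 256 carcinoma grown as a solid tumour in rats, with one injection daily for 5 days. Response is given as T/C %, the treated-group measure over the untreated-control tumour measure; a smaller value means more activity. Host toxicity is the mean net weight change of treated minus control animals, in grams.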

Data set [8] deals with Rattus norvegicus. The experiment in a line: Toxicity in rat allografted with rat Walker 256 cells intramuscularly assessed as change in body weight at 0.47 mg/kg, qd administered for 5 days. Type of data set: organism-based. Set-up: dose 0.47 mg/kg, route intramuscular. The following applies: in vivo, im, 120 h. An outline of the steps:
as §1

Data set [9] has as its system W256. Put plainly: Antitumor activity against rat Walker 256 cells intramuscularly allografted in rat assessed as survival rate at 0.78 mg/kg, qd administered for 5 days. Type of data set: functional, organism-based. Set-up: dose 0.78 mg/kg. The method in brief:
as §2

For data set [10], the system named is W256. Put plainly: Antitumor activity against rat Walker 256 cells intramuscularly allografted in rat assessed as tumor growth inhibition at 0.78 mg/kg, qd administered for 5 days relative to control. Format: functional. The following applies: W256, im, 120 h, route intramuscular, read-out: TGI. The method in brief: (§4)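 Dosed once daily for 5 days. Response is tumor progression in treated (T) versus untreated control (C) animals, expressed as T/C percentage. Host weight change is reported as the average net weight change of the test group minus that of the controls, in grams.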

The test system of data set [11] is W256. Put plainly: Antitumor activity against rat Walker 256 cells intramuscularly allografted in rat assessed as survival rate at 0.47 mg/kg, qd administered for 5 days. Type of data set: functional, organism-based. Set-up: dose 0.47 mg/kg. An outline of the steps: as §2
Data set [12] relates to W256. Put plainly: Antitumor activity against rat Walker 256 cells intramuscularly allografted in rat assessed as survival rate at 3.12 mg/kg, qd administered for 5 days. Format: functional, organism-based. More on the design: dose 3.12 mg/kg. An outline of the steps:
as §2

For data set [13], the system named is W256. Put plainly: Antitumor activity against rat Walker 256 cells intramuscularly allografted in rat assessed as tumor growth inhibition at 0.47 mg/kg, qd administered for 5 days relative to control. The following applies: W256, im, 120 h, route intramuscular, read-out: TGI. Type of data set: functional. An outline of the steps: as §4
For data set [14], the system named is W256. Put plainly: Antitumor activity against rat Walker 256 cells intramuscularly allografted in rat assessed as tumor growth inhibition. Format: functional. Particulars: W256, im. An outline of the steps: as §4
The subject of data set [15] is W256. The experiment in a line: Antitumor activity against rat Walker 256 cells intramuscularly allografted in rat assessed as tumor growth inhibition at 0.23 mg/kg, qd administered for 5 days relative to control. Format: functional. Particulars: W256, im, 120 h, route intramuscular, read-out: TGI. An outline of the steps: as §4
Data set [16] has as its system W256. The experiment in a line: Antitumor activity against rat Walker 256 cells intramuscularly allografted in rat assessed as tumor growth inhibition at 1.56 mg/kg, qd administered for 5 days relative to control. Type of data set: functional. The following applies: W256, im, 120 h, route intramuscular, read-out: TGI. The method in brief: as §4
The subject of data set [17] is W256. The experiment in a line: Antitumor activity against rat Walker 256 cells intramuscularly allografted in rat assessed as survival rate at 6.25 mg/kg, qd administered for 5 days. Type of data set: functional, organism-based. More on the design: dose 6.25 mg/kg. The method in brief: as §2
The subject of data set [18] is W256. The experiment in a line: Antitumor activity against rat Walker 256 cells intramuscularly allografted in rat assessed as tumor growth inhibition at 6.25 mg/kg, qd administered for 5 days relative to control. Format: functional. The following applies: W256, im, 120 h, route intramuscular, read-out: TGI. The method in brief:
as §3

Data set [19] is described as follows: Toxicity in rat allografted with rat Walker 256 cells intramuscularly. Format: organism-based.
Data set [20] concerns W256. The experiment in a line: Antitumor activity against rat Walker 256 cells intramuscularly allografted in rat assessed as survival rate at 1.56 mg/kg, qd administered for 5 days. Type of data set: functional, organism-based. Set-up: dose 1.56 mg/kg. An outline of the steps:
as §2

The subject of data set [21] is Rattus norvegicus. Put plainly: Toxicity in rat allografted with rat Walker 256 cells intramuscularly assessed as change in body weight at 6.25 mg/kg, qd administered for 5 days. Format: organism-based. The following applies: in vivo, im, 120 h. More on the design: dose 6.25 mg/kg, route intramuscular. The method in brief:
as §1

Data set [22] in a line: Therapeutic index, ratio of LD50 for rat allografted with rat Walker 256 cells to ED10 for antitumor activity against rat Walker 256 cells intramuscularly allografted in rat. Type of data set: cell-based. Particulars: read-out: TI. The method in brief: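 Therapeutic index is LD50/ED10 in the Walker 256 solid tumour system. ED10 is the dose giving a 10% tumour weight reduction, with values extrapolated from dose-response data.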

Data set [23] deals with Rattus norvegicus. The experiment in a line: Toxicity in rat allografted with rat Walker 256 cells intramuscularly assessed as change in body weight at 0.78 mg/kg, qd administered for 5 days. Type of data set: organism-based. The following applies: in vivo, im, 120 h. More on the design: dose 0.78 mg/kg, route intramuscular. An outline of the steps: as §1

Activity calls are given as the source filed them. The calls are words filed in the database; no cut-off is given here.

In the case of `C=CCN(CC=C)P(=O)(N(CC=C)CC=C)N1CC1C` (stereo not drawn), the Activity with Rattus norvegicus [1] is on record as -3 g; with Rattus norvegicus [2] it was -15 g; in the data set with Rattus norvegicus [3], “Non-toxic”; in the data set on Rattus norvegicus [4] it was -22 g; in the data set on Rattus norvegicus [8] it was -15 g; with Rattus norvegicus [21], -28 g. Moreover, in the data set with Rattus norvegicus [23], the Activity was -8 g. In addition, the outcome in the data set with W256 [5], with W256 [6], with W256 [9], in the data set with W256 [11], in the data set on W256 [12] and with W256 [17] was Active. Also, the result in the data set with W256 [20] was Active. For the same molecule, the inhibition in vivo at 3.12 mg/kg in the data set on W256 [7] came out at 1%. Further, in the data set on W256 [10], the inhibition in vivo at 0.78 mg/kg amounted to 4%. The inhibition in vivo at 0.47 mg/kg in the data set on W256 [13] is 2%. For the same molecule, in the data set on W256 [14], the ED10 stood at 0.62 mg/kg. Further, the inhibition in vivo at 0.23 mg/kg with W256 [15] is 33%. Further, in the data set with W256 [16], the inhibition in vivo at 1.56 mg/kg came to 2%. The inhibition in vivo at 6.25 mg/kg with W256 [18] stood at 3%. This molecule showed an LD50 in [19] of 75 mg/kg. For the same molecule, the selectivity ratio in [22] is 125.
